Results from ChEMBL document CHEMBL1142515, “Synthesis and evaluation of structurally constrained quinazolinone derivatives as potent and selective histamine H3 receptor inverse agonists” (J Med Chem, 2008).

Legend:
Mus musculus [1] = test: Ex vivo receptor occupancy of histamine H3 receptor expressed in po dosed MDR1a deficient CF1 mouse plasma assessed by brain occupancy/brain to plasma ratio after 2 hrs; type: functional
Procedure, shortened: (§1)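 Female wild-type and mdr1a (−/−) CF-1 mice given vehicle or compound po (0.1–3 mg/kg) and decapitated at 2 h. Coronal striatal sections (20 μm) incubated 10 min at room temperature with 400 pM tritiated quinazolinone H3 inverse agonist radioligand in sodium phosphate buffer. Nonspecific binding defined with 10 μM R-α-methylhistamine. Sections imaged 6 h by beta-Imager. Brain Occ90 obtained from occupancy versus brain concentration. Plasma Occ90 = brain Occ90/brain-to-plasma ratio.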

LLC-PK1 [2] = test: Ratio of permeability from apical to basolateral side over basolateral to apical side in pig LLC-PK1 cells expressing human MDR1; type: ADME, cell-based, Sus scrofa
[3] = Cmax in Sprague-Dawley rat at 1 mg/kg, iv and 3 mg/kg, po; type: ADME, organism-based; details: in vivo
Procedure, shortened: (§2)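 Male SD rats, male Beagle dogs, male rhesus monkeys given single doses iv (PEG400/EtOH/H2O 50/10/40) or po by gavage (0.5% methylcellulose suspension). Rats 1 mg/kg iv and 3 mg/kg po; dogs and monkeys 0.3 mg/kg iv and 1 mg/kg po. Plasma sampled at multiple times up to 24 h, deproteinized with ethanol plus internal standard. Mean of n = 3 animals/dose.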

Brain [4] = test: Ex vivo drug level in wild type mdr1a (+/+) CF1 mouse brain at 0.3 mg/kg, po after 2 hrs; type: ADME, organism-based; set-up: dose 0.3 mg/kg, route oral
Procedure, shortened: (§3)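 Female mdr1a (+/+) and mdr1a (−/−) CF-1 mice dosed by oral gavage. Terminal blood and whole brain collected 2 h later. Brain homogenized by ultrasonication in 4 volumes water. Plasma and brain deproteinized with ethanol plus internal standard, then measured by LC-MS/MS (positive ESI, MRM). Mean ± SE, n = 3. Brain/plasma ratios calculated from mean values.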

Histamine H3 receptor [5] = biological target: Histamine H3 receptor (Mus musculus, UniProt P58406); test: Displacement of [3H]N-alpha-methylhistamine from mouse recombinant histamine H3 receptor
Brain [6] = test: Drug level in Sprague-Dawley rat brain at 10 mg/kg, po after 2 hrs; type: ADME, organism-based; set-up: dose 10 mg/kg, route oral; details: in vivo
Procedure, shortened: (§4)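 Male SD rats dosed orally at 10 mg/kg. Plasma, brain and CSF concentrations determined 2 h after dosing. Brain/plasma ratio taken from these levels. Mean of n = 3 animals.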

[7] = Plasma concentration in Sprague-Dawley rat at 10 mg/kg, po after 2 hrs; type: ADME, organism-based; set-up: dose 10 mg/kg, route oral; procedure, shortened: as §4
[8] = Ratio of drug level brain to plasma in mdr1a (-/-) deficient CF1 mouse at 0.3 mg/kg, po after 2 hrs; type: ADME, organism-based; set-up: dose 0.3 mg/kg, route oral; details: read-out: BPR; procedure, shortened: as §3
Rattus norvegicus [9] = test: Ex vivo receptor occupancy of histamine H3 receptor in Sprague-Dawley rat assessed as drug level in brain at 1 mg/kg, po after 2 hrs; type: functional
Procedure, shortened: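 Male SD rats given vehicle or 1 mg/kg compound by oral gavage and decapitated at 2 h. Striatal sections (20 μm) incubated 10 min at room temperature with 400 pM tritiated H3 inverse agonist radioligand in sodium phosphate buffer. Nonspecific binding defined with 10 μM R-α-methylhistamine. Beta-Imager exposure 6 h. Drug levels measured by LC-MS/MS.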

Histamine H3 receptor [10] = biological target: T1, Histamine H3 receptor (Homo sapiens, UniProt Q9Y5N1); test: Displacement of [3H]N-alpha-methylhistamine from human recombinant histamine H3 receptor expressed in CHO-K1 cells; type: cell-based
Histamine H3 receptor [11] = biological target: Histamine H3 receptor (Rattus norvegicus, UniProt Q9QYN8); test: Displacement of [3H]N-alpha-methylhistamine from rat recombinant histamine H3 receptor expressed in HEK293 cells; type: cell-based
Rattus norvegicus [12] = test: Increase in tele-methylhistamine level in po dosed Sprague-Dawley rat brain after 2 hrs relative to control; type: functional, organism-based
Procedure, shortened: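 Male SD rats given vehicle (0.5% methylcellulose) or compound po at 1, 3, 10 mg/kg, co-dosed with pargyline ip. Decapitated at 2 h and brains homogenized. tele-Methylhistamine measured by HPLC with fluorometry after solid-phase extraction. Mean ± SE from five experiments. Compared with vehicle by ANOVA with Dunnett's test.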

[13] = Ratio of drug level brain to plasma in wild type mdr1a (+/+) CF1 mouse at 0.3 mg/kg, po after 2 hrs; type: ADME, organism-based; set-up: dose 0.3 mg/kg, route oral; details: read-out: BPR; procedure, shortened: as §3
[14] = Plasma clearance in Beagle dog at 0.3 mg/kg, iv; type: ADME, organism-based, Canis lupus familiaris; set-up: dose 0.3 mg/kg, route intravenous; procedure, shortened: as §2
[15] = AUC (0 to infinity) in Sprague-Dawley rat at 3 mg/kg, po; type: ADME, organism-based; set-up: time infinity, dose 3 mg/kg, route oral; details: plasma; procedure, shortened: as §2
[16] = Cmax in rhesus monkey at 0.3 mg/kg, iv and 1 mg/kg, po; type: ADME, organism-based, Macaca mulatta; details: in vivo; procedure, shortened: as §2
Histamine H1 receptor = Histamine H1 receptor (Homo sapiens, UniProt P35367); test: Inhibition of human histamine H1 receptor
Histamine H3 receptor [17] = biological target: T1, Histamine H3 receptor; test: Antagonist activity at human cloned histamine H3 receptor expressed in CHO-K1 cells assessed as inhibition of R-alpha-methylhistamine-induced [35S]GTPgammaS binding; type: functional, cell-based
[18] = biological target: Voltage-gated inwardly rectifying potassium channel KCNH2 (Homo sapiens, UniProt Q12809); test: Antagonist activity at human ERG in HEK293 cells assessed as inhibition of [35S]N-[(4R)-1'-[(2R)-6-cyano-1,2,3,4-tetrahydro-2-naphthalenyl]-3,4-dihydro-4-hydroxyspiro[2H-1-benzopyran-2,4'-piperidin]-6-yl]methanesulfonamide binding
[19] = Ex vivo drug level in mdr1a (-/-) deficient CF1 mouse plasma at 0.3 mg/kg, po after 2 hrs; type: ADME, organism-based; set-up: dose 0.3 mg/kg, route oral; details: read-out: Drug uptake; procedure, shortened: as §3
Brain [20] = test: Ex vivo drug level in mdr1a (-/-) deficient CF1 mouse brain at 0.3 mg/kg, po after 2 hrs; type: ADME, organism-based; set-up: dose 0.3 mg/kg, route oral; procedure, shortened: as §3
[21] = AUC (0 to infinity) in Beagle dog at 1 mg/kg, po; type: ADME, organism-based, Canis lupus familiaris, Plasma; set-up: time infinity, dose 1 mg/kg, route oral; details: Beagle, plasma; procedure, shortened: as §2
[22] = Cmax in Beagle dog at 0.3 mg/kg, iv and 1 mg/kg, po; type: ADME, organism-based, Canis lupus familiaris; details: in vivo; procedure, shortened: as §2
Mus musculus [23] = test: Ex vivo receptor occupancy of histamine H3 receptor expressed in wild type po dosed CF1 mouse brain after 2 hrs; type: functional; procedure, shortened: as §1
[24] = Drug level in Sprague-Dawley rat cerebrospinal fluid at 10 mg/kg, po after 2 hrs; type: ADME, organism-based; set-up: dose 10 mg/kg, route oral; details: read-out: Drug uptake; procedure, shortened: as §4
Mus musculus [25] = test: Ex vivo receptor occupancy of histamine H3 receptor expressed in po dosed wild type CF1 mouse plasma assessed by brain occupancy/brain to plasma ratio after 2 hrs; type: functional; procedure, shortened: as §1
[26] = Plasma clearance in Sprague-Dawley rat at 1 mg/kg, iv; type: ADME, organism-based; set-up: dose 1 mg/kg, route intravenous; procedure, shortened: as §2
[27] = Oral bioavailability in Beagle dog at 1 mg/kg; type: ADME, organism-based, Canis lupus familiaris; details: Beagle, in vivo; procedure, shortened: as §2
[28] = Ex vivo drug level in wild type mdr1a (+/+) CF1 mouse plasma at 0.3 mg/kg, po after 2 hrs; type: ADME, organism-based; set-up: dose 0.3 mg/kg, route oral; details: read-out: Drug uptake; procedure, shortened: as §3
Rhesus monkey [29] = test: AUC (0 to infinity) in rhesus monkey at 1 mg/kg, po; type: ADME, organism-based, Macaca mulatta, Plasma; set-up: time infinity, dose 1 mg/kg, route oral; details: in vivo; procedure, shortened: as §2
Histamine H4 receptor = Histamine H4 receptor (Homo sapiens, UniProt Q9H3N8); test: Inhibition of human histamine H4 receptor
Histamine H2 receptor = Histamine H2 receptor (Homo sapiens, UniProt P25021); test: Inhibition of human histamine H2 receptor
Rhesus monkey [30] = test: Oral bioavailability in rhesus monkey at 1 mg/kg; type: ADME, organism-based, Macaca mulatta; details: in vivo; procedure, shortened: as §2
LLC-PK1 [31] = test: Ratio of permeability from apical to basolateral side over basolateral to apical side in pig LLC-PK1 cells expressing mouse MDR1a; type: ADME, cell-based, Sus scrofa
[32] = Oral bioavailability in Sprague-Dawley rat at 3 mg/kg; type: ADME, organism-based; details: in vivo; procedure, shortened: as §2
[33] = Ratio of drug level in cerebrospinal fluid to brain in Sprague-Dawley rat at 10 mg/kg, po after 2 hrs; type: ADME, organism-based, CSF/Brain; set-up: dose 10 mg/kg, route oral; details: in vivo
[34] = Ratio of drug level in brain to plasma in Sprague-Dawley rat at 10 mg/kg, po after 2 hrs; type: ADME, organism-based; set-up: dose 10 mg/kg, route oral; details: read-out: BPR; procedure, shortened: as §4

T1 sequence (Q9Y5N1 whole entry): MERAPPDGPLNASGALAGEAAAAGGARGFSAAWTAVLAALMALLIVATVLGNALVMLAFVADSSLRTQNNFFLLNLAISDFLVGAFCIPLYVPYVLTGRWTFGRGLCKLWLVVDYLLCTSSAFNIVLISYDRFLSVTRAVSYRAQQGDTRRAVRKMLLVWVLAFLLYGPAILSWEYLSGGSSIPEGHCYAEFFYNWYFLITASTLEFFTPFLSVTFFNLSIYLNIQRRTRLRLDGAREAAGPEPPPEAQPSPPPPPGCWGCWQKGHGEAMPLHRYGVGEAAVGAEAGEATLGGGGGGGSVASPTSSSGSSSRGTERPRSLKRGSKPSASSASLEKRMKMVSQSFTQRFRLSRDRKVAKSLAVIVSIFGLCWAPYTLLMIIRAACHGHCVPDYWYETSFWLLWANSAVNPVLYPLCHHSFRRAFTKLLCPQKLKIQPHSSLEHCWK
Chain of Histamine H4 receptor (Q9H3N8 whole entry): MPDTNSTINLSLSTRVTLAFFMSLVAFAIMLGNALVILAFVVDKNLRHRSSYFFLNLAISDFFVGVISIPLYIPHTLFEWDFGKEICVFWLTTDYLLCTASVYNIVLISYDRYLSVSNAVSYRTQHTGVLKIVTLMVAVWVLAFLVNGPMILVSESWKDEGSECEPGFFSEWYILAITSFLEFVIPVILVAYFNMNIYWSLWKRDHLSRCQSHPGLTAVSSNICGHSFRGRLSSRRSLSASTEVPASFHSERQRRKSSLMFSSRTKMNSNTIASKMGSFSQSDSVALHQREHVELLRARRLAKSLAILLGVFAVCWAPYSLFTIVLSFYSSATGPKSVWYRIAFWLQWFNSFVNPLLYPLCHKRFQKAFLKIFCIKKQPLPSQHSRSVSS
Chain of Voltage-gated inwardly rectifying potassium channel KCNH2 (Q12809 whole entry): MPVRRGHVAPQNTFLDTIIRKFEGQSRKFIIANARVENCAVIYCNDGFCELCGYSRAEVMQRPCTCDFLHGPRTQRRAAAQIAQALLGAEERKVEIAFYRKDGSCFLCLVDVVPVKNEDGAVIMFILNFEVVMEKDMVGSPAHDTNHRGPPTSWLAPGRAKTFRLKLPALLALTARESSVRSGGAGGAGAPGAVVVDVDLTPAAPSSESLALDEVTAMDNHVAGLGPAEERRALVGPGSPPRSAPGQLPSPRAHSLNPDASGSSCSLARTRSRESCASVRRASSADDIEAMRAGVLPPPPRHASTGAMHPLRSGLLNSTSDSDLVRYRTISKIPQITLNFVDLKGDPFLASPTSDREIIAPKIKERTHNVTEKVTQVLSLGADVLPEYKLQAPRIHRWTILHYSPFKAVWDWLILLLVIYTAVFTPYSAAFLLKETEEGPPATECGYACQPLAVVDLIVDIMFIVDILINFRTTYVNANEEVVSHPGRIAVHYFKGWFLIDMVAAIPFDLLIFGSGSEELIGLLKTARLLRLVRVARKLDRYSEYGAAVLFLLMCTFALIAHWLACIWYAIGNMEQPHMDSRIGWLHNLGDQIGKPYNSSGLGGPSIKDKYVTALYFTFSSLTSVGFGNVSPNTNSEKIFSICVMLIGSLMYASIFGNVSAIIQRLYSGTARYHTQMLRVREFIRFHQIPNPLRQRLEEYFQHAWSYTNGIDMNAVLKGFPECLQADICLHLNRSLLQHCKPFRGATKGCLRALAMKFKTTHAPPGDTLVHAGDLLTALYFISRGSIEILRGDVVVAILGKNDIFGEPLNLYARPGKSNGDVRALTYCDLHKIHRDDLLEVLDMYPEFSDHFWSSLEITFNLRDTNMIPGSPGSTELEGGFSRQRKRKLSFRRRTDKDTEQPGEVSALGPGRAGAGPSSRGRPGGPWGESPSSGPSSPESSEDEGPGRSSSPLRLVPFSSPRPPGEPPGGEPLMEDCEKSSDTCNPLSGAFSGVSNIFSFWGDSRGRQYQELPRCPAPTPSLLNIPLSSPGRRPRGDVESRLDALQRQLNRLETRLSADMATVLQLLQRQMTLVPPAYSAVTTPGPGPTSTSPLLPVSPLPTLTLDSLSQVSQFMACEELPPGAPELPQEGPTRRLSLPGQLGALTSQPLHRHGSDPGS
Chain of Histamine H3 receptor (Mus musculus, UniProt P58406) (P58406 whole entry): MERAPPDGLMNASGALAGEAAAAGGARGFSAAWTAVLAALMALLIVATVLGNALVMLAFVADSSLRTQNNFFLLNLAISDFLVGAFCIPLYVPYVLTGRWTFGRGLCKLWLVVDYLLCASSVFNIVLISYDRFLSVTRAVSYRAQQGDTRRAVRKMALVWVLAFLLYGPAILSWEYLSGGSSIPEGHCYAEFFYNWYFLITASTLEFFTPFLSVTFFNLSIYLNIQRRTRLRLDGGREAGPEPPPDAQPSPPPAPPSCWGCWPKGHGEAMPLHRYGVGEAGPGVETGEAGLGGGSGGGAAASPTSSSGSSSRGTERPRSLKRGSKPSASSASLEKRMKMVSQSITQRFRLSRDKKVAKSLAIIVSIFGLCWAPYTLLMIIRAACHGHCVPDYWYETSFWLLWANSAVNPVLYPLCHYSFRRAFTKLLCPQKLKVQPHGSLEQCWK
Chain of Histamine H3 receptor (Rattus norvegicus, UniProt Q9QYN8) (Q9QYN8 whole entry): as the sequence (P58406 whole entry) above, with A15T, T286A, G290A, H387R, V389I counted along it
Chain of Histamine H1 receptor (P35367 whole entry): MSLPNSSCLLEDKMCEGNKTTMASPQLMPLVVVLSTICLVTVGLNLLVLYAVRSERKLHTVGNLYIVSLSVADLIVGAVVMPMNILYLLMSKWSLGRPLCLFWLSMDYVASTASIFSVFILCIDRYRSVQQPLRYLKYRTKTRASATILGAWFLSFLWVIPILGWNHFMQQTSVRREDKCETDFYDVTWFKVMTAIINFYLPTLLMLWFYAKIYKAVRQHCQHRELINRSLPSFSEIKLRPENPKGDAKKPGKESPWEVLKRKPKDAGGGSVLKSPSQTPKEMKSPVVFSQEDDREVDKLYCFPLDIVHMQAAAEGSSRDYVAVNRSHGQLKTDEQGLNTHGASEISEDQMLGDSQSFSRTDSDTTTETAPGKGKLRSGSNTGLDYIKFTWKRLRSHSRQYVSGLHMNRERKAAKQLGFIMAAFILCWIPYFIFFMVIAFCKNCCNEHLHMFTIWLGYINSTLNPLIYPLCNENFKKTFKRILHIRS
Chain of Histamine H2 receptor (P25021 whole entry): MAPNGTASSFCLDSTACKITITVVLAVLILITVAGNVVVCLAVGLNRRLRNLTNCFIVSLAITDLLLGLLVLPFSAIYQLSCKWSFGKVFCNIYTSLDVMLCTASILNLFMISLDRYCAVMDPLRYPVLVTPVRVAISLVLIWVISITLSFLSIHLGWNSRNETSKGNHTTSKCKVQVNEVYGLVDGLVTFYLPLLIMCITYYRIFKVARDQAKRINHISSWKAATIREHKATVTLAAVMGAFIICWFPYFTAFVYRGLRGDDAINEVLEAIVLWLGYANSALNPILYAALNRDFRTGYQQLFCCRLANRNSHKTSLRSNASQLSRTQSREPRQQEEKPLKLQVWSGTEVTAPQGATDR

Cc1nc2cccc(F)c2c(=O)n1-c1ccc(OC2CCN(C3CCC3)CC2)cc1
Occ90 (Mus musculus [1]): 30 nM
Ratio (LLC-PK1 [2]): 1
Cmax [3]: 1300 nM
Drug uptake (Brain [4]): 0.062 nmol/g
Ki (Histamine H3 receptor [5]): 8.4 nM
Drug uptake (Brain [6]): 7.6 nmol/g
concentration at 2 h [7]: 2400 nM
Kp at 2 h [8]: 9.4
Activity (Rattus norvegicus [9]): >90%
Ki (Histamine H3 receptor [10]): 6.8 nM
Ki (Histamine H3 receptor [11]): 6 nM
Activity (Rattus norvegicus [12]): Dose-dependent effect
Kp at 2 h [13]: 1.9
clearance [14]: 44 mL/min/kg
AUC(0-inf) [15]: 6.2 µM·h
Cmax [16]: 380 nM
IC50 (Histamine H1 receptor): > 10000 nM
IC50 (Histamine H3 receptor [17]): 0.55 nM
IC50 [18]: > 10000 nM
concentration at 2 h [19]: 28 nM
Drug uptake (Brain [20]): 0.26 nmol/g
AUC(0-inf) [21]: 0.05 µM·h
Cmax [22]: 20 nM
Occ90 (Mus musculus [23]): 0.28 nmol/g
concentration at 2 h [24]: 950 nM
Occ90 (Mus musculus [25]): 144 nM
clearance [26]: 11 mL/min/kg
bioavailability [27]: 4.8%
concentration at 2 h [28]: 32 nM
AUC (Rhesus monkey [29]): 1.7 µM·h
IC50 (Histamine H4 receptor): > 10000 nM
IC50 (Histamine H2 receptor): > 10000 nM
F (Rhesus monkey [30]): 37%
Ratio (LLC-PK1 [31]): 1.8
bioavailability [32]: 53%
Ratio [33]: 0.13
Kp at 2 h [34]: 3.2
